Test results from ChEMBL document CHEMBL1764951, “Synthesis of a new 4-aza-2,3-didehydropodophyllotoxin analogues as potent cytotoxic and antimitotic agents” (2011).
Structures can show the parent of a compound that is named as a salt. Active and inactive are the calls of the source. The calls are words filed in the database; no cut-off is given here.

Columns and labels:
KB = test: Cytotoxicity against human KB cells after 48 hrs by sulforhodamine B based ELISA; assay type: functional
Summary of the method: (§1)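 Lines were grown in DMEM with 10% FBS and 2 mM L-glutamine, plated at densities set by doubling time, and held 24 h at 37 °C, 5% CO2. Drugs were tested at 0.1, 1, 10 and 100 µM in triplicate wells for 48 h. Cells were fixed with cold TCA (10% final) for 60 min at 4 °C, stained 20 min with 0.4% SRB in 1% acetic acid, and eluted with 10 mM Tris base. A540 was read with a 690 nm reference. GI50 came from [(Ti−Tz)/(C−Tz)]×100 = 50; runs were repeated three times.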

A549 [1] = test: Cell cycle arrest in human A549 cells assessed as accumulation at G1 phase at 10 uM after 48 hrs using propidium iodide staining by flow cytometry (reference value: 71.6%); assay type: functional
A549 [2] = test: Cell cycle arrest in human A549 cells assessed as accumulation at S phase at 10 uM after 48 hrs using propidium iodide staining by flow cytometry (reference value: 5.2%); assay type: functional
A2780 = test: Cytotoxicity against human A2780 cells after 48 hrs by sulforhodamine B based ELISA; assay type: functional; conditions: A2780, 48 h; summary of the method: as §1
Tubulin (Homo sapiens) [3] = target: T1, Tubulin (Homo sapiens) (UniProt P68371+Q9H4B7+P0DPH7+P68366+Q13509+Q71U36+P04350+Q3ZCM7+P07437+P68363+Q9BQE3+Q6PEY2+Q13885+Q9BVA1+Q9BUF5); test: Inhibition of tubulin polymerization in human A549 cells assessed as disrupted microtubule organization at 5 uM after 48 hrs by immunohistochemistry; assay type: cell-based
Summary of the method: (§2)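 A-549 cells on glass coverslips were treated 48 h with compound at 5 µM or podophyllotoxin at 1 µM. They were fixed in 3% paraformaldehyde/0.02% glutaraldehyde in PBS, permeabilized in −20 °C methanol, and blocked 1 h in 1% BSA. Staining used a mouse monoclonal anti-tubulin antibody and an FITC-conjugated secondary. Microtubule network integrity was assessed by confocal microscopy.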

COLO 205 = test: Cytotoxicity against human COLO205 cells after 48 hrs by sulforhodamine B based ELISA; assay type: functional; conditions: COLO 205, 48 h; summary of the method: as §1
A549 [4] = test: Cell cycle arrest in human A549 cells assessed as accumulation at G2/M phase at 10 uM after 48 hrs using propidium iodide staining by flow cytometry (reference value: 23.1%); assay type: functional
Tubulin (Homo sapiens) [5] = target: T1, Tubulin (Homo sapiens); test: Inhibition of tubulin polymerization in human A549 cells assessed as disrupted microtubule organization at 1 uM after 48 hrs by immunohistochemistry; assay type: cell-based; summary of the method: as §2
A549 [6] = test: Cytotoxicity against human A549 cells after 48 hrs by sulforhodamine B based ELISA; assay type: functional; conditions: A549, 48 h; summary of the method: as §1
[7] = Inhibition of tubulin polymerization at 3 uM after 1 hr fluorescence analysis relative to control
Summary of the method: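 The cell-free fluorescence kit assay used PEM buffer, 1 mM GTP and compound at 3 µM final. Polymerization was followed as reporter incorporation into microtubules, read at 460 nm emission for 1 h at 37 °C, with podophyllotoxin as the positive control. Percent inhibition was expressed relative to the untreated control.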

A549 [8] = test: Induction of apoptosis in human A549 cells assessed as activation of caspase 3 at 5 uM after 48 hrs by fluorimetric assay relative to control; assay type: functional
Summary of the method: (§3)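 A-549 cells in 6-well plates at 60–80% confluence were given compound at 5 µM, with podophyllotoxin at 1 µM as the positive control. The methods give 24 h incubation; the legend gives 48 h. Cells were scraped, lysed by syringe in lysis buffer on ice 10–20 min, and spun at 13,200 rpm for 20 min at 4 °C. The supernatant was assayed fluorimetrically with an AMC-conjugated caspase-3 substrate. Values are the mean ± SD of two experiments, each in triplicate.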

MCF7 = test: Cytotoxicity against human MCF7 cells after 48 hrs by sulforhodamine B based ELISA; assay type: functional; conditions: MCF7, 48 h; summary of the method: as §1
A549 [9] = test: Cell cycle arrest in human A549 cells assessed as accumulation at S phase at 1 uM after 48 hrs using propidium iodide staining by flow cytometry (reference value: 5.2%); assay type: functional
A549 [10] = test: Cell cycle arrest in human A549 cells assessed as accumulation at G2/M phase at 1 uM after 48 hrs using propidium iodide staining by flow cytometry (reference value: 23.1%); assay type: functional
A549 [11] = test: Cell cycle arrest in human A549 cells assessed as accumulation at G1 phase at 1 uM after 48 hrs using propidium iodide staining by flow cytometry (reference value: 71.6%); assay type: functional
A549 [12] = test: Induction of apoptosis in human A549 cells assessed as activation of caspase 3 at 1 uM after 48 hrs by fluorimetric assay relative to control; assay type: functional; summary of the method: as §3

Compound | GI50 (KB) [nM] | GI50 (A2780) [nM] | GI50 (COLO 205) [nM] | GI50 (A549 [6]) [nM] | GI50 (MCF7) [nM] | further results
COc1cc(C2C3=C(COC3=O)Nc3ccc4cc(C)[nH]c4c32)cc(OC)c1OC (stereo not drawn) | 2000 |  |  |  |  | 
COc1cc(C2C3=C(COC3=O)Nc3ccc4ncsc4c32)cc(OC)c1OC (stereo not drawn) | 2100 | 2300 | 2500 | 2400 |  | Activity (A549 [1]): 42.4%; Activity (A549 [2]): 4.4%; inhibition (Tubulin (Homo sapiens) [3]): Active; Activity (A549 [4]): 53.1%; inhibition (Tubulin (Homo sapiens) [5]): Active; inhibition [7]: 49.4%; fold change (FC) (A549 [8]): 2
COc1cc(C2C3=C(COC3=O)Nc3ccc4cn[nH]c4c32)ccc1O (stereo not drawn) |  |  | 2000 |  | 2000 | 
COc1cc(C2C3=C(COC3=O)Nc3ccc4nn[nH]c4c32)cc(OC)c1OC (stereo not drawn) | 2900 |  |  |  |  | 
COc1cc(C2C3=C(COC3=O)Nc3ccc4cc[nH]c4c32)cc(OC)c1OC (stereo not drawn) | 2000 | 2700 | 2300 | 2400 |  | 
COc1cc(C2C3=C(COC3=O)Nc3c2cc(OC)c(OC)c3OC)ccc1O (stereo not drawn) |  |  |  |  | 2900 | 
COc1ccc(C2C3=C(COC3=O)Nc3onc(-c4ccc(Cl)cc4)c32)cc1O (stereo not drawn) | 2700 |  |  |  |  | 
COc1ccc(C2C3=C(COC3=O)Nc3ccc4cc[nH]c4c32)cc1O (stereo not drawn) | 2200 | 2700 | 190 | 2300 | 2900 | 
COc1ccc(C2C3=C(COC3=O)Nc3ccc4cc(C)[nH]c4c32)c(F)c1 (stereo not drawn) | 2200 | 2300 | 2700 |  | < 100 | 
COc1ccc(C2C3=C(COC3=O)Nc3ccc4cc[nH]c4c32)cc1[N+](=O)[O-] (stereo not drawn) |  |  | 2400 |  |  | 
COc1ccc(C2C3=C(COC3=O)Nc3ccc4cn[nH]c4c32)cc1O (stereo not drawn) |  |  | 2600 |  |  | 
COc1ccc(C2C3=C(COC3=O)Nc3ccc4nn[nH]c4c32)c(F)c1 (stereo not drawn) |  |  |  |  | < 100 | 
COc1cc(C2C3=C(COC3=O)Nc3ccc4nc(C)sc4c32)ccc1[N+](=O)[O-] (stereo not drawn) |  |  |  |  | 150 | 
COc1cc(C2C3=C(COC3=O)Nc3ccc4cc[nH]c4c32)ccc1F (stereo not drawn) | 170 | 2300 |  | 2200 | 2100 | 
COc1nc2c(c(OC)n1)C(c1cc(OC)c(OC)c(OC)c1)C1=C(COC1=O)N2 (stereo not drawn) | 170 |  | 160 | 2100 | 2400 | Activity (A549 [1]): 38.9%; Activity (A549 [2]): 12.7%; inhibition (Tubulin (Homo sapiens) [3]): Active; Activity (A549 [4]): 48.2%; inhibition (Tubulin (Homo sapiens) [5]): Active; inhibition [7]: 63.7%; fold change (FC) (A549 [8]): 2
COc1cc(C2C3=C(COC3=O)Nc3ccc4cc[nH]c4c32)ccc1O (stereo not drawn) |  |  | 2500 |  | 2300 | 
COc1cc(C2C3=C(COC3=O)Nc3ccc4cc(C)[nH]c4c32)ccc1F (stereo not drawn) |  | 2400 |  | 2100 | 2600 | Activity (A549 [1]): 35.4%; Activity (A549 [2]): 8.8%; inhibition (Tubulin (Homo sapiens) [3]): Active; Activity (A549 [4]): 55.6%; inhibition (Tubulin (Homo sapiens) [5]): Active; inhibition [7]: 45.3%; fold change (FC) (A549 [8]): 2
COc1nc2c(c(OC)n1)C(c1ccc(F)c(OC)c1)C1=C(COC1=O)N2 (stereo not drawn) | 2200 |  |  | 2600 |  | 
COc1cc(C2C3=C(COC3=O)Nc3ccc4cn[nH]c4c32)ccc1F (stereo not drawn) |  |  |  | 2300 | 2700 | 
COc1cccc2c1C(=O)c1c(O)c3c(c(O)c1C2=O)C[C@@](O)(C(=O)CO)C[C@@H]3O[C@H]1C[C@H](N)[C@H](O)[C@H](C)O1 [DOXORUBICIN HYDROCHLORIDE] | 130 | < 100 | < 100 | < 100 | 130 | 
COc1cc([C@@H]2c3cc4c(cc3[C@H](O)[C@H]3COC(=O)[C@H]23)OCO4)cc(OC)c1OC [PODOFILOX] |  |  |  |  |  | Activity (A549 [9]): 7.1%; inhibition (Tubulin (Homo sapiens) [3]): Active; Activity (A549 [10]): 61.5%; inhibition (Tubulin (Homo sapiens) [5]): Active; Activity (A549 [11]): 31.4%; inhibition [7]: 80.7%; fold change (FC) (A549 [12]): 4
COc1cc([C@@H]2c3cc4c(cc3[C@@H](O[C@@H]3O[C@@H]5CO[C@@H](C)O[C@H]5[C@H](O)[C@H]3O)[C@H]3COC(=O)[C@H]23)OCO4)cc(OC)c1O [ETOPOSIDE] | 300 | 1300 | 130 | 3080 | 2100 | 
COc1ccc(C2C3=C(COC3=O)Nc3ccc4nc(S)[nH]c4c32)cc1O (stereo not drawn) |  |  |  |  | 2700 | 
